# Key:
# [1] = molecular target: Sodium-dependent dopamine transporter (Rattus norvegicus, UniProt P23977); assay: Displacement of [3H]WIN-35428 from DAT in Sprague-Dawley rat brain; format: tissue-based
# Outline: (§1)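 Male Sprague-Dawley rats (200-250 g); striata, midbrain or frontal cortex tissue used for competition binding. Final radioligand concentrations were 0.5 nM for DAT, 0.2 nM [³H]paroxetine for SERT and 0.5 nM [³H]nisoxetine for NET.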
# [2] = molecular target: Sodium-dependent serotonin transporter (Rattus norvegicus, UniProt P31652); assay: Displacement of [3H]paroxetine from SERT in Sprague-Dawley rat brain; format: tissue-based; outline: as §1
# [3] = molecular target: Norepinephrine transporter (Rattus norvegicus, UniProt Q9WTR4); assay: Displacement of [3H]nisoxetine from NET in Sprague-Dawley rat brain; format: tissue-based; outline: as §1
# [4] = molecular target: Sodium-dependent dopamine transporter (Homo sapiens, UniProt Q01959); assay: Displacement of [125I]RTI-55 from human DAT expressed in HEK cells after 90 mins; format: cell-based, HEK293
# Outline: (§2)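 Competition binding on human DAT or SERT stably expressed in HEK293 cells, using the nonselective radioligand [¹²⁵I]RTI-55.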
# [5] = molecular target: T1, Sodium-dependent serotonin transporter (Homo sapiens, UniProt P31645); assay: Displacement of [125I]RTI-55 from human SERT expressed in HEK cells after 90 mins; format: cell-based, HEK293; outline: as §2
# [6] = molecular target: T1, Sodium-dependent serotonin transporter; assay: Inhibition of human SERT in HEK cells assessed as [3H]serotonin reuptake; format: functional, cell-based, HEK293
# Outline: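 Human SERT stably expressed in HEK293 cells; the compound's block of radiolabelled serotonin reuptake was measured in these cells.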
# [7] = molecular target: T2, Sodium-dependent noradrenaline transporter (Homo sapiens, UniProt P23975); assay: Displacement of [125I]RTI-55 from human NET expressed in HEK cells after 90 mins; format: cell-based, HEK293
# [8] = molecular target: T2, Sodium-dependent noradrenaline transporter; assay: Inhibition of human NET in HEK cells assessed as [3H]norepinephrine reuptake; format: functional, cell-based, HEK293
# Sodium-dependent dopamine transporter (Rattus norvegicus, UniProt P23977), sequence (P23977 whole entry): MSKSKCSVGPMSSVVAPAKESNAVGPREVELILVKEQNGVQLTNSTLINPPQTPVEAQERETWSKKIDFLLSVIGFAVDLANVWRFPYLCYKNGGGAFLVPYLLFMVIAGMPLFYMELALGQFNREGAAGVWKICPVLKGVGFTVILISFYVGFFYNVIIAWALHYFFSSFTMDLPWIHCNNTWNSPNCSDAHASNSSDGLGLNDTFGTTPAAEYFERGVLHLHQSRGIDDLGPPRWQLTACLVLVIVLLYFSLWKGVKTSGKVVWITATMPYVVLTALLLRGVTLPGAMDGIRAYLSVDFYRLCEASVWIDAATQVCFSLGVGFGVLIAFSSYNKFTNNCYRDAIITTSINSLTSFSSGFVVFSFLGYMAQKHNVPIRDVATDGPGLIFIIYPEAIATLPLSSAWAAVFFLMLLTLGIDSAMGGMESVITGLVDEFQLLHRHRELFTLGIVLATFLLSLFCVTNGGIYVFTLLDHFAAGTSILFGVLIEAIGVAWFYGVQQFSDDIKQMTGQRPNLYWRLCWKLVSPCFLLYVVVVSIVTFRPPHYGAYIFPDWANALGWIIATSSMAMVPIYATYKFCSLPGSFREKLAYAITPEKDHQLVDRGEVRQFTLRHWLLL
# T1 sequence (P31645 whole entry): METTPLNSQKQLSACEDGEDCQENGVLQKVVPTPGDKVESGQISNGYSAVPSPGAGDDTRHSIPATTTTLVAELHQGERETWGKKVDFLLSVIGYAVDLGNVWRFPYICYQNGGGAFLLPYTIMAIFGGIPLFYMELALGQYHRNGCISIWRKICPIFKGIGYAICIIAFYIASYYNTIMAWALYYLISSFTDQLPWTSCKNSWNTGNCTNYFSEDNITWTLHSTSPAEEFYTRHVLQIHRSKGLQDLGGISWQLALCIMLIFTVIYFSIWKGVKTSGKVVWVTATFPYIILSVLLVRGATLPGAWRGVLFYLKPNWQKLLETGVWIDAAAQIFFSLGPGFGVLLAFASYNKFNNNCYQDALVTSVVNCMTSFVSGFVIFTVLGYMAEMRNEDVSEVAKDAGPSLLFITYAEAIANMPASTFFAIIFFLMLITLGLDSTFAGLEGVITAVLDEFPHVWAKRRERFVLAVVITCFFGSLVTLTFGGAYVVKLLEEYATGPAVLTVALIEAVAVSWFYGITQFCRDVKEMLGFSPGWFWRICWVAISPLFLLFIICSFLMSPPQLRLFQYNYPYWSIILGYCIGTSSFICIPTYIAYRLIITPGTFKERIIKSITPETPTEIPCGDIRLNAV
# Sodium-dependent dopamine transporter (Homo sapiens, UniProt Q01959), sequence (Q01959 whole entry): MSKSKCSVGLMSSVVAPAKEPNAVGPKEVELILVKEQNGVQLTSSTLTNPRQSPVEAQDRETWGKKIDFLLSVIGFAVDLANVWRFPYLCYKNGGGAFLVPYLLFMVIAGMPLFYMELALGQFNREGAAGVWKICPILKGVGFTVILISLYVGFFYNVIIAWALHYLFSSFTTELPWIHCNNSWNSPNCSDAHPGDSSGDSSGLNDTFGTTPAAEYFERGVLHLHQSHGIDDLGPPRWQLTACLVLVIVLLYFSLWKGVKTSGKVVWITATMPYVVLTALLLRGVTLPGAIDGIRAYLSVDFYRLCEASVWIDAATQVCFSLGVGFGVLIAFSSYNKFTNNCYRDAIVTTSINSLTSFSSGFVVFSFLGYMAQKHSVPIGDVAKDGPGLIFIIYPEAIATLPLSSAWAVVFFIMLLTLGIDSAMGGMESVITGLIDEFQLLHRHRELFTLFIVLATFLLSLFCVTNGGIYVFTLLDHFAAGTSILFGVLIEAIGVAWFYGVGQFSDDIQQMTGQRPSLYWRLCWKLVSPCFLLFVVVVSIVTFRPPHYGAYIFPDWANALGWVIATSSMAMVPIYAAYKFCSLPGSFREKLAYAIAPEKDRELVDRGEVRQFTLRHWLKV
# Sodium-dependent serotonin transporter (Rattus norvegicus, UniProt P31652), sequence (P31652 whole entry): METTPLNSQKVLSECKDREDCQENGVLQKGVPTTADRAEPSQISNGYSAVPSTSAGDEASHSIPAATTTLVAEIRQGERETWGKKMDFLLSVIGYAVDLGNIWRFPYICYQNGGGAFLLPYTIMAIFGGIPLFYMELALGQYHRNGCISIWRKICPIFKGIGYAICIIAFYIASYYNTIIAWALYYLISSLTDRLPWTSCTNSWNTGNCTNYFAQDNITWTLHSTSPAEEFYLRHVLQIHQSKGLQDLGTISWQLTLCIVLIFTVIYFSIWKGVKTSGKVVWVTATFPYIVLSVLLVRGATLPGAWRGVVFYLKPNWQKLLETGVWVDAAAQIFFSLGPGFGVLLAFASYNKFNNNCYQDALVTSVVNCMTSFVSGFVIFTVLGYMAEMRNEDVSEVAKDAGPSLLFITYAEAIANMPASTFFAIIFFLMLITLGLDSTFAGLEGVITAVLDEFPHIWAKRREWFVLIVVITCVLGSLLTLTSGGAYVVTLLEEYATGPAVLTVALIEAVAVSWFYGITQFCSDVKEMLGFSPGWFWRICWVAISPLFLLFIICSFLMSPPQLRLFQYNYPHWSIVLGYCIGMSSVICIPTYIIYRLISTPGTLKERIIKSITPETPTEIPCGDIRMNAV
# Norepinephrine transporter, sequence (Q9WTR4 whole entry): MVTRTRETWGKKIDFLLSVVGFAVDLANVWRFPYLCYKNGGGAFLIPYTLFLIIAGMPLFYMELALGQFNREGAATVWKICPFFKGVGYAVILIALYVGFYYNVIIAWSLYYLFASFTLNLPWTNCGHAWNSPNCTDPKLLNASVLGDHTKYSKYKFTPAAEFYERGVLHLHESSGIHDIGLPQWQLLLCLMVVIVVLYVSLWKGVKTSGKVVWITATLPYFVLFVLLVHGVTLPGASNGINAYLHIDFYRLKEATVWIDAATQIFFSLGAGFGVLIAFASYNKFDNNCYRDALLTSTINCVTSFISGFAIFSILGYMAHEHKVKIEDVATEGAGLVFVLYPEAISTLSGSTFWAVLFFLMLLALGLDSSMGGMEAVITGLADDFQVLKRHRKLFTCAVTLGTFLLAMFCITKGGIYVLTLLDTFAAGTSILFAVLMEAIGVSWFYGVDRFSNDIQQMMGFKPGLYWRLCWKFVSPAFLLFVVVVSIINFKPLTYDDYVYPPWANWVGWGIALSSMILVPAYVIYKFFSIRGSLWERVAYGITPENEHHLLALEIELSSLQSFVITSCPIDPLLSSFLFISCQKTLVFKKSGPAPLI
# T2 sequence (P23975 whole entry): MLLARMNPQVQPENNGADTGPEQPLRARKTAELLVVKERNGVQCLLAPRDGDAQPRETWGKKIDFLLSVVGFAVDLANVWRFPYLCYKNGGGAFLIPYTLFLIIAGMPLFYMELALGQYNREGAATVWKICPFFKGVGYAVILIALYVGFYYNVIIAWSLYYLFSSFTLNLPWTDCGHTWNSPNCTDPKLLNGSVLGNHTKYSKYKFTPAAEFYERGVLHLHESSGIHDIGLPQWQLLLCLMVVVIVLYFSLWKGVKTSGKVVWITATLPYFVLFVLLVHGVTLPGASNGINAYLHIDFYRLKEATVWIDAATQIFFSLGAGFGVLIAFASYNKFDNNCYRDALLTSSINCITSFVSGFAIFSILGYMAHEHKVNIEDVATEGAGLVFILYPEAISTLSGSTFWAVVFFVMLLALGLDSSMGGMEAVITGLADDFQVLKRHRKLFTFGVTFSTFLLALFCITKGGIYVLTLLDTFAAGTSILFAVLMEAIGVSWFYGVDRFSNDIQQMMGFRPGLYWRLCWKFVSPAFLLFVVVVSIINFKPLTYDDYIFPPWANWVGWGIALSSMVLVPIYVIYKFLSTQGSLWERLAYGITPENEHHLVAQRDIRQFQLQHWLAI
SMILES,IC50 [1],Ki [2],Ki [3],Ki [4],Ki [5],IC50 [6],Ki [7],IC50 [8]
Cc1ccc([C@H]2C[C@@H]3CC[C@H]([C@H]2c2ncc(-c4ccc([N+](=O)[O-])cc4)s2)N3C)cc1,41 nM,1690 nM,> 2000 nM,140 nM,1640 nM,3170 nM,,
Cc1ccc([C@H]2C[C@@H]3CC[C@H]([C@H]2c2ncc(-c4ccc(Cl)cc4)s2)N3C)cc1,22 nM,1110 nM,> 2000 nM,212 nM,1320 nM,377 nM,,
COc1ccc(-c2cnc([C@H]3[C@@H](c4ccc(C)cc4)C[C@@H]4CC[C@H]3N4C)s2)cc1,15 nM,> 2000 nM,> 2000 nM,53 nM,3670 nM,6800 nM,3630 nM,1810 nM
COc1ccc(-c2cnc([C@H]3[C@@H](c4ccc(C)cc4)C[C@@H]4CC[C@H]3N4C)s2)cc1OC,83 nM,> 2000 nM,> 2000 nM,529 nM,7710 nM,> 10000 nM,,
Cc1ccc([C@H]2C[C@@H]3CC[C@H]([C@H]2c2ncc(-c4ccc(F)cc4)s2)N3C)cc1,12 nM,2240 nM,> 2000 nM,61 nM,1720 nM,3200 nM,,
Cc1ccc([C@H]2C[C@@H]3CC[C@H]([C@H]2c2ncc(-c4cccc([N+](=O)[O-])c4)s2)N3C)cc1,4 nM,10000 nM,> 2000 nM,14 nM,580 nM,2380 nM,,
CN1[C@H]2CC[C@@H]1[C@@H](c1ncc(-c3ccc([N+](=O)[O-])cc3)s1)[C@@H](c1ccc(Cl)cc1)C2,20 nM,980 nM,> 2000 nM,6.1 nM,1820 nM,3600 nM,,
Cc1ccc([C@H]2C[C@@H]3CC[C@H]([C@H]2c2ncc(-c4cccc(Br)c4)s2)N3C)cc1,10 nM,312 nM,> 2000 nM,12 nM,870 nM,3860 nM,,
COC(=O)[C@H]1[C@@H](c2ccccc2)C[C@@H]2CC[C@H]1N2C [TROPARIL],23 nM,,920 nM,,,,,
CN1[C@H]2CC[C@@H]1[C@@H](c1ncc(-c3ccc(F)cc3)s1)[C@@H](c1ccc(Cl)cc1)C2,6 nM,371 nM,> 2000 nM,12 nM,653 nM,1010 nM,,
Cc1ccc([C@H]2C[C@@H]3CC[C@H]([C@H]2c2ncc(-c4ccc(Br)cc4)s2)N3C)cc1,,,,130 nM,1870 nM,1840 nM,,
Cc1ccc([C@H]2C[C@@H]3CC[C@H]([C@H]2c2ncc(-c4ccc(Cl)c(Cl)c4)s2)N3C)cc1,102 nM,190 nM,> 2000 nM,105 nM,2940 nM,4400 nM,> 6100 nM,4000 nM
CN1[C@H]2CC[C@@H]1[C@@H](c1ncc(-c3ccc(Cl)cc3)s1)[C@@H](c1ccc(Cl)cc1)C2,20 nM,903 nM,> 2000 nM,28 nM,2390 nM,4400 nM,,
CN1[C@H]2CC[C@@H]1[C@@H](c1ncc(-c3ccc(Br)cc3)s1)[C@@H](c1ccc(Cl)cc1)C2,,840 nM,> 2000 nM,,5700 nM,8220 nM,,
CN1[C@H]2CC[C@@H]1[C@@H](c1ncc(-c3ccccc3)s1)[C@@H](c1ccc(Cl)cc1)C2,5.7 nM,> 2000 nM,8560 nM,18 nM,2670 nM,2710 nM,1840 nM,750 nM
CN1[C@H]2CC[C@@H]1[C@@H](c1ncc(-c3cccc([N+](=O)[O-])c3)s1)[C@@H](c1ccc(Cl)cc1)C2,5 nM,301 nM,> 2000 nM,7.7 nM,740 nM,1610 nM,,
COc1ccc(-c2cnc([C@H]3[C@@H](c4ccc(Cl)cc4)C[C@@H]4CC[C@H]3N4C)s2)cc1,14 nM,800 nM,> 2000 nM,8.6 nM,5200 nM,6700 nM,,
COc1ccc(-c2cnc([C@H]3[C@@H](c4ccc(Cl)cc4)C[C@@H]4CC[C@H]3N4C)s2)cc1OC,65 nM,1510 nM,> 2000 nM,234 nM,3590 nM,> 6800 nM,,
CN1[C@H]2CC[C@@H]1[C@@H](c1ncc(-c3cccc(Br)c3)s1)[C@@H](c1ccc(Cl)cc1)C2,18 nM,280 nM,> 2000 nM,39 nM,1500 nM,4000 nM,,
CN1[C@H]2CC[C@@H]1[C@@H](c1ncc(-c3ccc(Cl)c(Cl)c3)s1)[C@@H](c1ccc(Cl)cc1)C2,440 nM,380 nM,> 2000 nM,66 nM,2710 nM,5300 nM,,
